Data on three molecules can be found in ChEMBL document CHEMBL3779815, “Synthesis of newer 1,2,3-triazole linked chalcone and flavone hybrid compounds and evaluation of their antimicrobial and cytotoxic activities” (Eur J Med Chem, 2016).

SMILES strings stand for the structures. ≈ marks a conversion by molar mass, not a printed value.

One data set deals with Shigella boydii. The data set is described as follows: Antibacterial activity against Shigella boydii clinical isolate after 18 to 24 hrs by micro-dilution method. The data set is classed as functional.
Another data set relates to Aspergillus fumigatus. The data set is described as follows: Antifungal activity against Aspergillus fumigatus clinical isolate after 18 to 24 hrs by micro-dilution method. The data set is classed as functional. A digest of the protocol:
(§1)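 Microdilution MIC run as the antibacterial protocol but on Sabouraud dextrose […] pH 7.3±0.2; compounds 100 to 0.78 μg/mL in twofold steps; saline-prepared inocula 1-2 × 10⁷ cfu/mL, 0.01 mL added; 37 °C aerobic, 18-24 h; MIC read as lowest concentration without visible growth or turbidity; fluconazole reference.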
A general note: Broth dilution looks for growth in wells or tubes with falling amounts of substance.

Another data set concerns Candida tropicalis. The data set is described as follows: Antifungal activity against Candida tropicalis ATCC 750 after 18 to 24 hrs by micro-dilution method. The data set is classed as functional. In short, it runs like this:
as §1

The test system of data set [1] is Candida albicans. The data set is described as follows: Antifungal activity against Candida albicans ATCC 90028 after 18 to 24 hrs by micro-dilution method. The data set is classed as functional. In short, it runs like this: as §1
Another data set has as its system Klebsiella pneumoniae. The data set is described as follows: Antibacterial activity against Klebsiella pneumoniae ATCC 27736 after 18 to 24 hrs by micro-dilution method. In kind it is functional.
In a further data set the test system is Escherichia coli. The data set is described as follows: Antibacterial activity against Escherichia coli ATCC 35218 after 18 to 24 hrs by micro-dilution method. The data set is classed as functional.
A further data set relates to Staphylococcus aureus. The data set is described as follows: Antibacterial activity against Staphylococcus aureus […] after 18 to 24 hrs by micro-dilution method. The data set is classed as functional.
The next data set relates to Cryptococcus neoformans. The data set is described as follows: Antifungal activity against Cryptococcus neoformans clinical isolate after 18 to 24 hrs by micro-dilution method. In kind it is functional. A digest of the protocol: as §1
A further data set deals with Enterococcus faecalis. The data set is described as follows: Antibacterial activity against Enterococcus faecalis ATCC 29212 after 18 to 24 hrs by micro-dilution assay. The data set is classed as functional.
Data set [2] is described as follows: Cytotoxicity against human HuH7 cells after 72 hrs by MTT assay. In kind it is cell-based, Huh-7. A digest of the protocol: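 Huh-7 cells, 4 × 10³/well in DMEM with 10% FBS and penicillin-streptomycin-glutamine; eight 2-fold dilutions 100-0.78 μg/mL, 72 h; MTT added 2-4 h, then isopropanol/Triton X-100/HCl solubilization 2 h dark, RT; absorbance 570 nm; CC50 as mean of at least two experiments in duplicate.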
A general note: Tetrazolium assays rely on reduction of a dye to a coloured formazan, in cell work by metabolically active cells.

Another data set deals with Aspergillus niger. The data set is described as follows: Antifungal activity against Aspergillus niger clinical isolate after 18 to 24 hrs by micro-dilution method. In kind it is functional. In short, it runs like this: as §1
The subject of data set [3] is Candida albicans. The data set is described as follows: Antifungal activity against Candida albicans clinical isolate after 18 to 24 hrs by micro-dilution method. In kind it is functional. In short, it runs like this: as §1
A further data set relates to Pseudomonas aeruginosa. The data set is described as follows: Antibacterial activity against Pseudomonas aeruginosa […] after 18 to 24 hrs by micro-dilution method. The data set is classed as functional.
A further data set relates to Arthrodermataceae. The data set is described as follows: Antifungal activity against Dermatophyte clinical isolate after 18 to 24 hrs by micro-dilution method. The data set is classed as functional. In short, it runs like this: as §1
Another data set concerns Plasmodium falciparum. The data set is described as follows: Antimalarial activity against erythrocytic stage of chloroquine sensitive Plasmodium falciparum 3D7 assessed as inhibition of parasitemia after 48 hrs by Giemsa staining based microscopic analysis. The note with it: 3D7, 48 h. The data set is classed as functional, organism-based. In short, it runs like this:
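Asynchronous culture on human O⁺ erythrocytes, 1-1.5% parasitemia, 4% hematocrit, RPMI-1640 with HEPES, NaHCO₃, glutamine, gentamycin, Albumax II; drug 0.10-100 μg/mL, 48 h, 37 °C, medium changed at 24 h; triplicate wells; Giemsa thin smears, about 4,000 erythrocytes counted at 1,000X; % parasitemia inhibition versus control gives IC50.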

The test system of a further data set is Candida parapsilosis. The data set is described as follows: Antifungal activity against Candida parapsilosis ATCC 22019 after 18 to 24 hrs by micro-dilution method. The data set is classed as functional. The note with it: Lodderomyces parapsilosis. A digest of the protocol:
as §1

In general, MIC refers to the lowest concentration that inhibits growth of the organism. Higher therefore signals a need for much substance. What is called CC50 is the concentration that lowers cell viability or growth by half. What is called IC50 is the concentration that gives 50% inhibition. Turning to `COc1cc(OC)c2c(=O)cc(-c3ccc(OCc4cn(-c5ccc(F)cc5Cl)nn4)c(OCc4cn(-c5ccc(F)cc5Cl)nn4)c3)oc2c1`, the minimum inhibitory concentration (MIC) was more than 100 µg/mL in the data set with Shigella boydii; 12.5 µg/mL (≈ 17 µM) with Aspergillus fumigatus; 6.25 µg/mL (≈ 8.52 µM) in the data set with Candida tropicalis; 12.5 µg/mL (≈ 17 µM) with Candida albicans [1]; more than 100 µg/mL in the data set on Klebsiella pneumoniae; more than 100 µg/mL against Escherichia coli. Further, the minimum inhibitory concentration (MIC) in the data set on Staphylococcus aureus is more than 100 µg/mL; against Cryptococcus neoformans, 12.5 µg/mL (≈ 17 µM); against Enterococcus faecalis, more than 100 µg/mL; in the data set on Aspergillus niger, 12.5 µg/mL (≈ 17 µM); against Candida albicans [3] it was 12.5 µg/mL (≈ 17 µM); against Pseudomonas aeruginosa, more than 100 µg/mL. Moreover, the MIC against Arthrodermataceae was 6.25 µg/mL (≈ 8.52 µM); against Candida parapsilosis it was 12.5 µg/mL (≈ 17 µM). Further, the CC50 at 72 h in data set [2] is more than 100 µg/mL. Moreover, the half-maximal inhibitory concentration (IC50) in the data set with Plasmodium falciparum stood at 14.5 µg/mL (≈ 19.7 µM).

For `COc1cc(O)c(C(=O)/C=C/c2ccc(OCc3cn(-c4ccccc4Cl)nn3)c(OC)c2)c(OC)c1`, the MIC is 6.25 µg/mL (≈ 12 µM) in the data set with Shigella boydii; more than 100 µg/mL against Aspergillus fumigatus; more than 100 µg/mL in the data set with Candida tropicalis; more than 100 µg/mL against Candida albicans [1]; 25 µg/mL (≈ 47.9 µM) against Klebsiella pneumoniae; 6.25 µg/mL (≈ 12 µM) against Escherichia coli. The MIC against Staphylococcus aureus was 12.5 µg/mL (≈ 23.9 µM); against Cryptococcus neoformans it was more than 100 µg/mL; with Enterococcus faecalis, 6.25 µg/mL (≈ 12 µM); against Aspergillus niger, more than 100 µg/mL; against Candida albicans [3] it was more than 100 µg/mL; against Pseudomonas aeruginosa it was 12.5 µg/mL (≈ 23.9 µM). Moreover, the MIC against Arthrodermataceae and in the data set with Candida parapsilosis was more than 100 µg/mL each time. In [2], this molecule yielded a CC50 at 72 h of more than 100 µg/mL. Further, the IC50 in the data set on Plasmodium falciparum is 6.78 µg/mL (≈ 13 µM).

Take `COc1cc(OC)c2c(=O)cc(-c3ccc(OCc4cn(-c5ccc(F)cc5F)nn4)c(OC)c3)oc2c1`: the MIC against Shigella boydii, in the data set on Aspergillus fumigatus, with Candida tropicalis, in the data set with Candida albicans [1], with Klebsiella pneumoniae and against Escherichia coli was more than 100 µg/mL throughout. The MIC with Staphylococcus aureus, in the data set on Cryptococcus neoformans, in the data set with Enterococcus faecalis, in the data set on Aspergillus niger, with Candida albicans [3] and against Pseudomonas aeruginosa was more than 100 µg/mL each time. The MIC with Arthrodermataceae and in the data set with Candida parapsilosis was more than 100 µg/mL each time. The same molecule came in with a CC50 at 72 h in [2] of more than 100 µg/mL. The IC50 in the data set on Plasmodium falciparum was 4.79 µg/mL (≈ 9.19 µM).
